The list is not random: actives were taken first. Their share in the collection is about 1.4%.
Rev-erbA mod: modulators of human Rev-erb alpha DNA binding | P20393 | Rev-erbα–FITC-DNA binding, fluorescence polarization, 90 min | activity, % at 10 µM | 370,000 tested, 0.79% active | AID 1259318;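 active means activity above about 14%, limit read from the data; passing the limit was not always enough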
Target sequence (P20393 whole entry, looked up): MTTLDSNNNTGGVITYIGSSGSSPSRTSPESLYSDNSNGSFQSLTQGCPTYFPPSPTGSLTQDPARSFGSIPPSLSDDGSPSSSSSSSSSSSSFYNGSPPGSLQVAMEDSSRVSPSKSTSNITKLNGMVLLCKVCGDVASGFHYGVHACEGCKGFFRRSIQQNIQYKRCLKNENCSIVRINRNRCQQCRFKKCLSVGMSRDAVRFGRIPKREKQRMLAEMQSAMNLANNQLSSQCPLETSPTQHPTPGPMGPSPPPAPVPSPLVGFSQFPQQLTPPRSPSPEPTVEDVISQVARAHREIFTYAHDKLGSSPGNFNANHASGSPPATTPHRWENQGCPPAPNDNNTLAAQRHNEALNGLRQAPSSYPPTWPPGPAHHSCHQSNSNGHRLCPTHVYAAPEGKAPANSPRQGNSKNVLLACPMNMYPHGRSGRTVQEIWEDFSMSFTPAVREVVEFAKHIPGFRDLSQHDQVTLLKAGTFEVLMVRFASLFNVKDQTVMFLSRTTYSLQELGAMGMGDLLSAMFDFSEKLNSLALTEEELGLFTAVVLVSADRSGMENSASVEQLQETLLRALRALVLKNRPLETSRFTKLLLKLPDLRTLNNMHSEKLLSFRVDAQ
PG9 Ab binder: PG9 antibody binding by small molecule; TR-FRET gp120-PG9 antibody binding; inhibition, % at 6.7 µM; 360,000 tested, 0.43% active; AID 624416; in the data active means inhibition above about 8.5%
NR2E3 ag-1: activates human NR2E3 receptor. Q9Y5X4. CHO-S Gal4-NCOR/VP16-NR2E3 two-hybrid, luciferase. inhibition of corepressor binding, % at 3.98 µM. 360,000 tested, 0.35% active. AID 602229;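 active means inhibition above the mean of all tested compounds plus 3 SD, cut at about 70% in these data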;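 further: higher means lower luciferase signal from less NR2E3 corepressor binding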
NR2E3 ag-2: activates human photoreceptor nuclear receptor NR2E3 | Q9Y5X4 | GST-NR2E3/biotin-RetCOR TR-FRET, 1536-well | inhibition of corepressor binding, % at 4.78 µM | 320,000 tested, 0.12% active | AID 2300;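 active means percent inhibition above the cutoff of mean plus 3 SD of all tested compounds, set per screening campaign, cut at about 20% in these data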
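System: GST-tagged NR2E3 plus biotinylated RetCOR corepressor; Buffer or medium: pH 7.5 Tris-based buffer; Probe or stimulus: RetCOR corepressor, biotinylated, 7 nM; Doses: compound at 4.8 µM, single dose; Schedule: 5 h incubation at 4 °C; Technique: time-resolved FRET; Evaluation: percent inhibition of TR-FRET ratio; Replication: one well per compound, singlicate testing.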
Each line names hits and unclear results; the compound was inactive in the other large screens; ! = not confirmed by another sample.

Cc1ccc(NC2=C/C(=N\S(=O)(=O)c3cccs3)c3ccccc3C2=O)c(C)c1	NR2E3 ag-1 108.3 (no result: Rev-erbA mod, PG9 Ab binder)
Nc1cc(S(=O)(=O)N2CCCCC2)ccc1N1CCOCC1	none
Cc1ccc(Nc2cc(C)nn2-c2nc(C)cc(C)n2)cc1	NR2E3 ag-1 94.3
Cc1ccccc1Nc1nc(N)nc(COC(=O)c2ccc([N+](=O)[O-])o2)n1	none
CCOc1ccc(/C(O)=C2/C(=O)C(=O)N(CCOCCO)C2c2cccnc2)cc1 (centres undefined)	PG9 Ab binder 9.0
CCc1ccc(-c2nc(CSCC(=O)N3CCN(c4ccccn4)CC3)c(C)o2)cc1	NR2E3 ag-1 83.8
COc1ccc(S(=O)(=O)N2CCC(C(=O)NC3CC3)CC2)cc1Cl	none
CCCNC(=O)c1ccc(N2CCC3(CC2)CC(c2ccccc2)=NO3)c(NC(=O)c2ccco2)c1	none
Cc1ccc(NC(=O)CSc2nnc(-c3cnccn3)n2-c2ccccc2)cc1	PG9 Ab binder 16.1
COc1cc(CCC(=O)OCC(=O)NCc2ccccc2)cc(OC)c1OC	none (no result: Rev-erbA mod)
Cc1nc(N)c(C#N)c(-c2cccnc2)c1-c1ccccc1	none
O=C(O)CCC(=O)N1CCN(c2nc(-c3ccccc3)c3cc(Br)ccc3n2)CC1	none
CC(=O)Nc1ccc(CN2CCCC(CO)(Cc3ccccc3C)C2)cc1 (centres undefined)	none
CCN(C(=O)CC(C)C)c1nnc(Cn2nnc3ccccc32)s1	none
O=C(Cn1cnc2ccccc2c1=O)Nc1ccc2c(c1)OCO2	none
O=c1[nH]cc(I)cc1I	none (no result: NR2E3 ag-2)
C#Cc1ccc([C@@H]2C=C(C(=O)N3CCN(Cc4ccccc4)CC3)O[C@H](OCCCCO)C2)cc1	NR2E3 ag-1 75.4 (no result: Rev-erbA mod, PG9 Ab binder)
CC1CCN(C(=O)CCn2c(=O)oc3ccc(Cl)cc32)CC1	none (no result: NR2E3 ag-2)
Cc1cc(C)c(S(=O)(=O)N2CCCCC2CCNC(=O)C(=O)NCc2ccco2)c(C)c1 (centres undefined)	none
Cc1nn(C)c(C)c1S(=O)(=O)N(CC(=O)Nc1ccc2c(c1)OCO2)c1ccc(C(C)C)cc1	PG9 Ab binder 14.1
Cc1cccc(Nc2nc(-c3c(C)nc4ccccn34)cs2)c1	NR2E3 ag-1 78.1
O=C(CSc1ccccc1C(=O)O)Nc1ccc2c(c1)OCO2	none
COc1ccc(C(=O)C(C)OC(=O)c2cccc(S(=O)(=O)Nc3cc(Cl)c(OC)cc3OC)c2)cc1 (centres undefined)	NR2E3 ag-1 79.6 (no result: Rev-erbA mod, PG9 Ab binder)
COc1ccc(CNC(=O)c2cc3c(C)nc4ccccc4c3o2)c(OC)c1	NR2E3 ag-1 98.9 (no result: Rev-erbA mod, PG9 Ab binder)
COCCCNC(=S)NNC(=O)c1csc(C)n1	none
COc1ccc(OC)c(NC2c3ccccc3C(=O)N2c2cccnc2)c1 (centres undefined)	PG9 Ab binder 8.9
CCN(CC)S(=O)(=O)c1ccc(OC)c(NC(=O)c2cn(CC)c3nc(C)ccc3c2=O)c1	none
COc1cc(S(=O)(=O)Nc2cccc3cn[nH]c23)c(OC)cc1C	none
C=CCOc1cccc(C2/C(=C(\O)c3ccc4c(c3)OCCO4)C(=O)C(=O)N2Cc2cccnc2)c1 (centres undefined)	PG9 Ab binder 13.6
CCOc1cc(NS(=O)(=O)c2ccccc2)c(OCC)cc1NC(=O)c1ccco1	none
O=C(Nc1ccccc1-c1nc2ccccc2s1)c1cccnc1Cl	PG9 Ab binder 10.9
CC(C)(C)OC(=O)N1CCC[C@H]1c1nnc(SC/C=C/c2ccccc2)o1	none
Cc1ccccc1C(=O)n1ccc2ccc(-c3ccc4ccn(Cc5ccccc5)c4c3)cc21	none (no result: PG9 Ab binder, NR2E3 ag-1, NR2E3 ag-2)
COc1ccc([C@H]2CC(=O)C=C(c3ccnc4ccc(Cl)cc34)C2)cc1	NR2E3 ag-1 88.7
COc1ccc(CS(=O)(=O)/C(Cl)=C(/Cl)C(=O)Nc2ccc(OC)nc2)cc1	NR2E3 ag-1 73.7 (no result: Rev-erbA mod, PG9 Ab binder)
Cc1ccc(S(=O)(=O)N2CCN(C(=O)CSc3nnnn3C)C2)cc1	none
COc1ccc2oc(=O)c(-c3nc(C)cs3)cc2c1	PG9 Ab binder 13.5
O=C(C[n+]1cnn(CC(=O)c2ccc(Cl)cc2Cl)c1)c1ccc([N+](=O)[O-])cc1	none
CCCCN1/C(=C/c2ccc3ccccc3[n+]2CC)Sc2ccccc21	NR2E3 ag-1 80.0 (no result: Rev-erbA mod, PG9 Ab binder, NR2E3 ag-2)
N#Cc1ccc(NC(=O)Cn2cnc(S(=O)(=O)N3CCCCC3)c2)cc1	none
CNC(=O)c1ccsc1NC(=O)c1ccc(S(=O)(=O)N2CCCc3ccccc32)cc1	none
Cn1nc(C(F)(F)F)c(/C=N/OC(=O)c2ccccc2Cl)c1SCc1ccccc1Cl	NR2E3 ag-1 72.8
CCC1(C)Cc2c(sc3nc(SCC(=O)c4ccccc4)[nH]c(=O)c23)CO1 (centres undefined)	none
O=C(Nc1cccc(Cl)c1)Nc1nnc(-c2ccncc2)s1	NR2E3 ag-1 89.2
Cc1nc2ccccc2c2oc(C(=O)NCC3COc4ccccc4O3)cc12 (centres undefined)	NR2E3 ag-1 78.8
Cc1nc(N)c(C#N)c(-c2ccccc2Cl)c1C	none
Cc1ccc(NC(=O)N2CCc3ccccc32)cc1	none
COc1cccc(NC(=O)CN(C)C(=O)c2cccc(S(=O)(=O)N3c4ccccc4CC3C)c2)c1 (centres undefined)	none (no result: NR2E3 ag-2)
COc1cc(CNC(=O)CCCC(=O)c2ccccc2)cc(OC)c1OC	none
Cc1ccc(Cl)cc1NC1=C/C(=N\S(=O)(=O)c2cccs2)c2ccccc2C1=O	NR2E3 ag-1 79.0!
CC(C)C(C(=O)O)N1C(=O)C2C3CCC(C3)C2C1=O (centres undefined)	none (no result: NR2E3 ag-2)
CCSC1(SCC)N=C(N)C2(C#N)C(c3ccc(OC)c(OC)c3OC)C12C#N (centres undefined)	none
C=C1C(=O)C=C2CN(C(=O)c3ccccc3)[C@@](Cc3ccc(F)cc3)(C(=O)OC)[C@@H]12	NR2E3 ag-1 71.9 (no result: Rev-erbA mod, PG9 Ab binder)
Nc1ccc(S(=O)(=O)N2CCc3ccccc32)cc1	none
O=C(Cc1ccccc1)NC(=S)Nc1ccc2oc(-c3ccccc3F)nc2c1	none
COC(=O)[C@H](C(C)C)N(CCCc1cn(CC2CCCCC2)nn1)S(=O)(=O)c1ccc(F)cc1Br	none (no result: PG9 Ab binder, NR2E3 ag-1, NR2E3 ag-2)
Oc1ccc(-c2n[nH]c(C(F)(F)F)c2-c2ccccc2)c(O)c1	NR2E3 ag-1 76.3
CC(=O)c1cccc(NS(=O)(=O)c2ccc(C(=O)Nc3ccccc3)cc2)c1	NR2E3 ag-1 75.0
C=CCOc1cccc(C2C(C(=O)c3ccc(C)o3)=C(O)C(=O)N2Cc2ccncc2)c1 (centres undefined)	PG9 Ab binder 10.7
Cc1cc(C(C#N)c2ccc(Cl)cc2)c(Cl)cc1NC(=O)c1cc(I)cc(I)c1O (centres undefined)	NR2E3 ag-1 101.3
O=[N+]([O-])c1cc(Cl)c2cccnc2c1O	NR2E3 ag-1 101.7
CCC(C)NC(=O)CSc1nc2ccccc2c(=O)n1CCCN1CCCCC1 (centres undefined)	none
CC1(C)C(=O)Nc2ccccc2N1C(=O)CSc1ncccn1	none
Cc1ccc(S(=O)(=O)c2c(N)n(CCCO)c3nc4ccccc4nc23)cc1	none
Cc1cn(S(=O)(=O)c2ccc(Br)c3ccccc23)cn1	NR2E3 ag-2 31.0 (no result: Rev-erbA mod, PG9 Ab binder, NR2E3 ag-1)

Screening results (PubChem BioAssay)
